How the values were obtained:
[1] = system: 6 Hz corneal stimulation limbic seizure; conditions: cited from earlier work; for Anticonvulsant activity, mice protected/tested, 15' / Anticonvulsant activity, mice protected/tested, 30' / Anticonvulsant activity, mice protected/tested, 1h / Anticonvulsant activity, mice protected/tested, 2h / Anticonvulsant activity, mice protected/tested, 4h: 6 Hz, 32 mA, 4 mg/kg i.p.; for Anticonvulsant activity, mice protected/tested, 15': 15 min after administration; for Anticonvulsant activity, mice protected/tested, 30': 30 min after administration; for Anticonvulsant activity, mice protected/tested, 1h: 1 h after administration; for Anticonvulsant activity, mice protected/tested, 2h: 2 h after administration; for Anticonvulsant activity, mice protected/tested, 4h: 4 h after administration
[2] = CD, in the presence of 50% v/v 2,2,2-trifluoroethanol; cited from earlier work
[3] = system: human serum albumin; conditions: higher affinity of C8 versus C14; cited from earlier work
[4] = buffered 25% rat blood serum, 37 °C; cited from earlier work
[5] = type: physicochemical
How it was run: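 Capacity factors from analytical reversed-phase HPLC retention times (diphenyl column; 0.1% TFA water/acetonitrile; linear 20–100% B over 40 min, 20 min re-equilibration). […] Linear logD–retention correlation gave calculated logD.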

[6] = Mouse pain assay following i.p. administration; type: in vivo; conditions: unpublished results of the authors

| Molecule | Anticonvulsant activity, mice protected/tested, 15' [1] | Anticonvulsant activity, mice protected/tested, 30' [1] | Anticonvulsant activity, mice protected/tested, 1h [1] | Anticonvulsant activity, mice protected/tested, 2h [1] | Anticonvulsant activity, mice protected/tested, 4h [1] | α-helix content [2] [%] | chromatographic logD [5] | further results |
| --- | --- | --- | --- | --- | --- | --- | --- | --- |
| (Sar)WTLNSAGYLLGPKKKK [Gal-(K)4, reference compound] | 0/4 | 3/4 | 1/3 | 0/3 | 0/4 | 14 |  |  |
| CCCCCCCC(=O)O [octanoic acid] |  |  |  |  |  |  |  | affinity to human serum albumin compared to the C14 (myristic acid) [3]: 11 fold |
| Gal(1-16): unmodified Gal(1-16) analog |  |  |  |  |  |  |  | half-time in 25% rat serum [4]: 7.8 min |
| CCCCCCCC(=O)NCCCC[C@H](NC(=O)[C@H](CCCCN)NC(=O)[C@H](CCCCN)NC(=O)[C@@H]1CCCN1C(=O)CNC(=O)[C@H](CC(C)C)NC(=O)[C@H](CC(C)C)NC(=O)[C@H](Cc1ccc(O)cc1)NC(=O)CNC(=O)[C@H](C)NC(=O)[C@H](CO)NC(=O)[C@H](CC(N)=O)NC(=O)[C@H](CC(C)C)NC(=O)[C@@H](NC(=O)[C@H](Cc1c[nH]c2ccccc12)NC(=O)CNC)[C@@H](C)O)C(=O)N[C@@H](CCCCN)C(N)=O [Gal-B2-C8] |  |  |  |  |  |  | 0.78 |  |
| CCCCCCCCCCCCCCCCCC(=O)NCCCC[C@H](NC(=O)[C@H](CCCCN)NC(=O)[C@H](CCCCN)NC(=O)[C@@H]1CCCN1C(=O)CNC(=O)[C@H](CC(C)C)NC(=O)[C@H](CC(C)C)NC(=O)[C@H](Cc1ccc(O)cc1)NC(=O)CNC(=O)[C@H](C)NC(=O)[C@H](CO)NC(=O)[C@H](CC(N)=O)NC(=O)[C@H](CC(C)C)NC(=O)[C@@H](NC(=O)[C@H](Cc1c[nH]c2ccccc12)NC(=O)CNC)[C@@H](C)O)C(=O)N[C@@H](CCCCN)C(N)=O [Gal-B2-C18] |  |  |  |  |  |  | 1.35 |  |
| CCCCCCCCCCCCCCCC(=O)NCCCC[C@H](NC(=O)[C@H](CCCCN)NC(=O)[C@H](CCCCN)NC(=O)[C@@H]1CCCN1C(=O)CNC(=O)[C@H](CC(C)C)NC(=O)[C@H](CC(C)C)NC(=O)[C@H](Cc1ccc(O)cc1)NC(=O)CNC(=O)[C@H](C)NC(=O)[C@H](CO)NC(=O)[C@H](CC(N)=O)NC(=O)[C@H](CC(C)C)NC(=O)[C@@H](NC(=O)[C@H](Cc1c[nH]c2ccccc12)NC(=O)CNC)[C@@H](C)O)C(=O)N[C@@H](CCCCN)C(N)=O [Gal-B2] | 3/4 | 4/4 | 4/4 | 4/4 | 0/4 | 23 |  | analgesic activity [6]: comparable analgesic activities; anticonvulsant ED50 ([1]; i.p., 6 Hz pharmacoresistant model of epilepsy): 0.8 mg/kg |

From publication PMC2765488 (Journal of medicinal chemistry, 2009)
